Measured values gathered from unrelated publications.
Lines come from different studies, so protocols differ.
Target: Citron Rho-interacting kinase (CIT, Homo sapiens, UniProt O14578)

The remaining binding of `Nc1ncc2c(n1)-c1c([nH]c3ccc(C#CC4CC4)cc13)CCCC2` is reported as 88% (binding, competition with immobilised ligand; 1 µM).
`O=C(c1ccc(Nc2ncc(Cl)c(-c3cc4ccccc4s3)n2)cc1)N1CCC(N2CCCC2)CC1` gave a remaining binding of 30% (binding, competition with immobilised ligand; 1 µM).
For `CN(CCCC(F)(F)F)c1nccc(-c2cnn3ncccc23)n1`, the remaining binding was 88% (binding; 1 µM).
The remaining binding of `c1ccc(N2CCN(Cc3nc4ccccc4[nH]3)CC2)nc1` is reported as 88% (binding, competition with immobilised ligand; 1 µM).
The remaining binding of `c1cncc(-c2cccc(Nc3nccc(NC4CCCCC4)n3)c2)c1` is reported as 42% (binding, competition with immobilised ligand; 10 µM).
With `O=C(NCc1ncc(C(F)(F)F)cc1Cl)c1ccc2c(c1)C1(CCS(=O)(=O)CC1)[C@@H](C1CC1)N2S(=O)(=O)c1ccc(F)cc1` the remaining binding was 84% (cell-free assay, competition with immobilised ligand; 1 µM).
`F[C@@H]1CCN(c2nccc(-c3cnn4ncccc34)n2)C1` gave a remaining binding of 75% (binding; 1 µM).
With `O=C(NCCCN1CCOCC1)c1ccc(Nc2ncc(Cl)c(-c3ccc(Cl)s3)n2)cc1` the remaining binding was 63% (binding, competition with immobilised ligand; 1 µM).
`CS(=O)(=O)N1CCCC(NC(=O)[C@H](CCC2CCCCC2)NC(=O)c2ccc(CNC(=O)c3cnc4ccccn34)cc2)C1` (stereo partly shown) gave a remaining binding of 100% (cell-free assay, competition with immobilised ligand; 0.1 µM).
For `COc1cnc(Nc2cccc(S(N)(=O)=O)c2)nc1N1CCN(c2ccccc2)CC1`, the remaining binding was 100% (binding, competition with immobilised ligand; 1 µM).
`O=C(NCC1CCOCC1)c1n[nH]cc1NC(=O)c1c(F)cccc1F` gave a remaining binding of 100% (binding, competition with immobilised ligand; 1 µM).
The remaining binding of `FC(F)(F)Oc1cccc(-c2cnc3ccc(-c4ccncc4)nn23)c1` is reported as 34% (cell-free assay, competition with immobilised ligand; 5 µM).
For `CN(C)c1ncc(F)c(-c2cnn3ncccc23)n1`, the remaining binding was 100% (binding; 1 µM).
For `O=C(NCCCN1CCOCC1)c1ccc(Nc2nccc(-c3cc4ccccc4s3)n2)cc1`, the remaining binding was 77% (binding, competition with immobilised ligand; 1 µM).
`CNC(=O)[C@@H]1CC[C@@H](n2c(-c3ccc4cnccc4c3)nc3ccc(C(=O)NCc4cccc(C(N)=O)c4)cc32)C1` has a remaining binding of 100% (binding, competition with immobilised ligand; 1 µM).
`O=c1nc(-c2ccccn2)sc2ccccc12` has a remaining binding of 100% (binding, competition with immobilised ligand; 1 µM).
For `c1cnn2ncc(-c3ccnc(N4CCC45COC5)n3)c2c1`, the remaining binding was 84% (binding; 1 µM).
`CS(=O)(=O)c1cc(C2(NC(=O)c3cncc4c3cnn4-c3ccc(F)cc3)CC2)ccn1` has a remaining binding of 100% (cell-free assay, competition with immobilised ligand; 1 µM).
`N[C@@H]1CCN(c2nccc(-c3cnn4ncccc34)n2)C1` has a remaining binding of 99% (binding; 1 µM).
